Reference: ChEMBL document CHEMBL1275334, “5-Piperazinyl-3-sulfonylindazoles as potent and selective 5-hydroxytryptamine-6 antagonists” (J Med Chem, 2010)
Activity calls are given as the source filed them. The calls are words filed in the database; no cut-off is given here.

Assays:
[1] = target: T1, 5-hydroxytryptamine receptor 6 (Homo sapiens, UniProt P50406); experiment: Displacement of [3H]LSD from human cloned 5HT6 receptor expressed in human HeLa cells; type: cell-based
In short: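 Radioligand displacement of [3H]LSD from cloned human 5-HT6 receptor stably expressed in HeLa cells. All test substances were used as HCl salts. Ki was determined in triplicate.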

[2] = target: T1, 5-hydroxytryptamine receptor 6; experiment: Antagonist activity at human cloned 5HT6 receptor expressed in human HeLa cells by cyclase assay relative to control; type: functional, cell-based
[3] = target: T2, 5-hydroxytryptamine receptor 1A (Homo sapiens, UniProt P08908); experiment: Displacement of [3H]LSD from human cloned 5HT1A receptor expressed in human HeLa cells; type: cell-based
T2 sequence (P08908 whole entry): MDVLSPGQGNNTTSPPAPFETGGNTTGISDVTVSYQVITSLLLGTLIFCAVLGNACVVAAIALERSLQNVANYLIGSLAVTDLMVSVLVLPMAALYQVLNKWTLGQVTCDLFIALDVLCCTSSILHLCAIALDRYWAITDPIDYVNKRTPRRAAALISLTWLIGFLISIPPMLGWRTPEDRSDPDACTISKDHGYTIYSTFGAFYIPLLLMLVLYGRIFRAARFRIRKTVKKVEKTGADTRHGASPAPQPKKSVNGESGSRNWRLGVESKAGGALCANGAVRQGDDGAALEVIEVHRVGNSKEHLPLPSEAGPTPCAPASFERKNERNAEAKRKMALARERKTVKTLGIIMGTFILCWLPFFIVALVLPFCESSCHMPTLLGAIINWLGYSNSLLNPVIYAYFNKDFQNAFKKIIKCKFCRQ

[4] = target: 5-hydroxytryptamine receptor 1B (Homo sapiens, UniProt P28222); experiment: Displacement of [3H]LSD from human cloned 5HT1B receptor expressed in human HeLa cells; type: cell-based
Sequence of 5-hydroxytryptamine receptor 1B (P28222 whole entry): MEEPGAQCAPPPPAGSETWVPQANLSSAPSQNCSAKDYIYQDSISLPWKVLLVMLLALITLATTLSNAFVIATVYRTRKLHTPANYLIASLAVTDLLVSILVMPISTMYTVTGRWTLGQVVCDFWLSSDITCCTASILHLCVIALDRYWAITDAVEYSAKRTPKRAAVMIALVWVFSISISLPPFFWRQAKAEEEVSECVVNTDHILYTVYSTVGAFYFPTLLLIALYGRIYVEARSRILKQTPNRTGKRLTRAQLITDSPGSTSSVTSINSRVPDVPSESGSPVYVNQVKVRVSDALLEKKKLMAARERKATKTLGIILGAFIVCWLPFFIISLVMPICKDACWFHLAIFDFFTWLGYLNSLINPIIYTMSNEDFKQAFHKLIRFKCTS

[5] = target: 5-hydroxytryptamine receptor 1D (Homo sapiens, UniProt P28221); experiment: Displacement of [3H]LSD from human cloned 5HT1D receptor expressed in human HeLa cells; type: cell-based
Sequence of 5-hydroxytryptamine receptor 1D (P28221 whole entry): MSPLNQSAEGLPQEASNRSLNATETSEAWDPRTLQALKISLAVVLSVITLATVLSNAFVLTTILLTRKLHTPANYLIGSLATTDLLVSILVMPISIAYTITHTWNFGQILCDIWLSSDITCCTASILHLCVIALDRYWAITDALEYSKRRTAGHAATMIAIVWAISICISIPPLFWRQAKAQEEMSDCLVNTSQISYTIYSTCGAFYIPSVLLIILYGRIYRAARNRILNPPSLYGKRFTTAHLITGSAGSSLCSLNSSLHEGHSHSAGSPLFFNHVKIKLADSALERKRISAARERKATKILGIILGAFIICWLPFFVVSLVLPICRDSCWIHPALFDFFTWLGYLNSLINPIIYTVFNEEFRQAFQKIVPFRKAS

[6] = target: T3, 5-hydroxytryptamine receptor 2B (Homo sapiens, UniProt P41595); experiment: Displacement of [3H]LSD from human cloned 5HT2B receptor expressed in human HeLa cells; type: cell-based
T3 sequence (P41595 whole entry): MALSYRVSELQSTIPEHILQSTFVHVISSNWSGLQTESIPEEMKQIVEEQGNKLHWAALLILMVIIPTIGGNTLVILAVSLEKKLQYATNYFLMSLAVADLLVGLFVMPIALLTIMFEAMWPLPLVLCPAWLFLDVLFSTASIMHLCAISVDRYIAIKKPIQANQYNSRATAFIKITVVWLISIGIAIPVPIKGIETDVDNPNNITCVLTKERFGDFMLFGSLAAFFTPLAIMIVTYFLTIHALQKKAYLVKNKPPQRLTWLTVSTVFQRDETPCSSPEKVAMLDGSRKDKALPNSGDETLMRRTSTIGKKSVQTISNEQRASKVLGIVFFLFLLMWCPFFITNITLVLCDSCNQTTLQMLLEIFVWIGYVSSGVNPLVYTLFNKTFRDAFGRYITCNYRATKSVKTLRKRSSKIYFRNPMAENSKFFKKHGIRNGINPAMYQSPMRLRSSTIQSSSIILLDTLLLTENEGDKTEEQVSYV

[7] = target: T4, 5-hydroxytryptamine receptor 2C (Homo sapiens, UniProt P28335); experiment: Displacement of [3H]LSD from human cloned 5HT2C receptor expressed in human HeLa cells; type: cell-based
T4 sequence (P28335 whole entry): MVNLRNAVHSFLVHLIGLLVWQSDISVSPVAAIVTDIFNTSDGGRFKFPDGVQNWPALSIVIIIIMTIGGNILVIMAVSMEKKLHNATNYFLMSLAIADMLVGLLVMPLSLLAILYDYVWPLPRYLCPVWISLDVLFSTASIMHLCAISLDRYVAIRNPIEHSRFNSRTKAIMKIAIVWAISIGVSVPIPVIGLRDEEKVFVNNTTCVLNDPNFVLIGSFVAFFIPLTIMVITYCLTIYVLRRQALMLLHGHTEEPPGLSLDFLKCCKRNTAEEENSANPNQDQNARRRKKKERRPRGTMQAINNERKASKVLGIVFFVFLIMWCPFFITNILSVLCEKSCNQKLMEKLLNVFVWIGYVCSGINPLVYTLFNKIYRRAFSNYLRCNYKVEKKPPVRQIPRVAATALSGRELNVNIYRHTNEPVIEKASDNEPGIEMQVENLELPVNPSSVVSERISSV

[8] = target: 5-hydroxytryptamine receptor 7 (Homo sapiens, UniProt P34969); experiment: Displacement of [3H]LSD from human cloned 5HT7 receptor expressed in human HeLa cells; type: cell-based
Sequence of 5-hydroxytryptamine receptor 7 (P34969 whole entry): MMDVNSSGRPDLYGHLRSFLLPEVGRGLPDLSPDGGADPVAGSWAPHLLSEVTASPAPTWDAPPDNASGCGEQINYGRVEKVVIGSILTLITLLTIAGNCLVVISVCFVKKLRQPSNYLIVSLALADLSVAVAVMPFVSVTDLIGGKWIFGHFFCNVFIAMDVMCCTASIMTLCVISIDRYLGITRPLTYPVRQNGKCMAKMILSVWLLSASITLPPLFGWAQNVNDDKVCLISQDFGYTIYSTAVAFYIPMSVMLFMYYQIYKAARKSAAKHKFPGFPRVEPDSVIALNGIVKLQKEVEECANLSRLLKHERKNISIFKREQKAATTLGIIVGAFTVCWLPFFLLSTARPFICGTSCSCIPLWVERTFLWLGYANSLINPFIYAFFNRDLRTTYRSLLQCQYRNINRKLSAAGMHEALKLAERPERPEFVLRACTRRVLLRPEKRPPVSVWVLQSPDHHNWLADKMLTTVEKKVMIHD

[9] = target: T5, Alpha-2A adrenergic receptor (Homo sapiens, UniProt P08913); experiment: Displacement of [3H]LSD from human cloned alpha2A adrenergic receptor expressed in human HeLa cells; type: cell-based
T5 sequence (P08913 whole entry): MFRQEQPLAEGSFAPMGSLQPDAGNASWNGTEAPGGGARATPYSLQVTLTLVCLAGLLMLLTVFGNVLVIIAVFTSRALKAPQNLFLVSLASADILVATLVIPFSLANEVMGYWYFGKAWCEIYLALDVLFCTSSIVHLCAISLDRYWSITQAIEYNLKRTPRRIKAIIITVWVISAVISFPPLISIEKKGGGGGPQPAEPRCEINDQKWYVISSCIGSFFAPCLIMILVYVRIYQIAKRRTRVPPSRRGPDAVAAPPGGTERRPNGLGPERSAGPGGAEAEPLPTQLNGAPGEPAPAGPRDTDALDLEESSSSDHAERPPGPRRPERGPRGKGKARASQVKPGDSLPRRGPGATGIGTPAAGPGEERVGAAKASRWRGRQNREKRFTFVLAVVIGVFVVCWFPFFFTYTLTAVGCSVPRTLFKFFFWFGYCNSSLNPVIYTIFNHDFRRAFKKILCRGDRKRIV

D(2) dopamine receptor = D(2) dopamine receptor (Homo sapiens, UniProt P14416); experiment: Displacement of [3H]LSD from human cloned dopamine D2 receptor expressed in human HeLa cells; type: cell-based
Sequence of D(2) dopamine receptor (P14416 whole entry): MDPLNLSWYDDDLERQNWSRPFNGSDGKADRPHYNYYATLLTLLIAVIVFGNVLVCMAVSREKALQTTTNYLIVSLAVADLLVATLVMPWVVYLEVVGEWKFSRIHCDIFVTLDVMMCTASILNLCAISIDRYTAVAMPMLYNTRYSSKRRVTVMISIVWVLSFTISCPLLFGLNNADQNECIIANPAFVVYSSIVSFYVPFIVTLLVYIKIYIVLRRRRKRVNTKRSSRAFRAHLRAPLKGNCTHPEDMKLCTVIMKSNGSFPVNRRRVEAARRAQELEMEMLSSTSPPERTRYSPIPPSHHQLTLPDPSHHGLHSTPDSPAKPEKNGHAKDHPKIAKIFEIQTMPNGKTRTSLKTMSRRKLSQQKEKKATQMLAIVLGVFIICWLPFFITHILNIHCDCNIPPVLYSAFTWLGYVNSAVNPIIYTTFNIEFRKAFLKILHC

[10] = target: T3, 5-hydroxytryptamine receptor 2B; experiment: Agonist activity at human recombinant 5HT2B receptor expressed in CHOK1 cells at 0.0001 to 10 uM by FLIPR assay; type: functional, cell-based; details: CHO-K1
[11] = target: T1, 5-hydroxytryptamine receptor 6; experiment: Antagonist activity at human cloned 5HT6 receptor expressed in human HeLa cells by cyclase assay; type: functional, cell-based
[12] = Oral bioavailability in rat at 10 mg/kg; type: ADME, organism-based; details: in vivo
[13] = Ratio of drug level in brain to plasma in rat at 10 mg/kg, po; type: ADME, organism-based; design: dose 10 mg/kg, route oral; details: read-out: BPR

T1 sequence (P50406 whole entry): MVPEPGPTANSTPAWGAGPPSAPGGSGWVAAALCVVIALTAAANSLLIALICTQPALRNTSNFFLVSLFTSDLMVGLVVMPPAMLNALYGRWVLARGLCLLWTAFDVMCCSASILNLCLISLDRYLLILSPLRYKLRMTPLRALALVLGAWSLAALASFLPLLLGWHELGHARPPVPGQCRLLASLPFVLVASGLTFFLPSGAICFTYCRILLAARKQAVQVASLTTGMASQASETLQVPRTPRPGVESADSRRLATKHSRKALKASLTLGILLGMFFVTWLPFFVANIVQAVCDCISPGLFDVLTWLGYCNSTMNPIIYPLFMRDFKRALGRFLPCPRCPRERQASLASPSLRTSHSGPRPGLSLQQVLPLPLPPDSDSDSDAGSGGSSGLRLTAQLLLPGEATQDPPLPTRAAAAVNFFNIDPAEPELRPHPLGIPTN

CC(C)n1nc(S(=O)(=O)c2cccc3ccccc23)c2cc(N3CCNCC3)ccc21
Ki [1]: 2.9 nM
Imax [2]: 100%
Ki [3]: > 5000 nM
Ki [4]: > 5000 nM
Ki [5]: > 5000 nM
Ki [6]: 96 nM
Ki [7]: 1080 nM
Ki [8]: > 5000 nM
Ki [9]: > 5000 nM
Ki (D(2) dopamine receptor): 2040 nM
Activity [10]: inactive

O=S(=O)(c1cccc2ccccc12)c1n[nH]c2cccc(N3CCNCC3)c12
Ki [1]: 48 nM

CN1CCN(c2cccc3c(S(=O)(=O)c4cccc5ccccc45)n[nH]c23)CC1
Ki [1]: 4.6 nM
IC50 [11]: 17 nM
Imax [2]: 100%

CN1CCN(c2ccc3[nH]nc(S(=O)(=O)c4ccccc4F)c3c2)CC1
Ki [1]: 5.5 nM
IC50 [11]: 54 nM
Imax [2]: 100%

CC(C)n1nc(S(=O)(=O)c2cccc3ccccc23)c2cc(N3CCN(C)CC3)ccc21
Ki [1]: 1.8 nM
Imax [2]: 98%

Cc1cccc(S(=O)(=O)c2n[nH]c3ccc(N4CCN(C)CC4)cc23)c1
Ki [1]: 0.9 nM
IC50 [11]: 38 nM
Imax [2]: 100%

O=S(=O)(c1cccc(F)c1)c1n[nH]c2cccc(N3CCNCC3)c12
Ki [1]: 134 nM

Cc1ccc(S(=O)(=O)c2n[nH]c3ccc(N4CCN(C)CC4)cc23)cc1
Ki [1]: 4.9 nM
IC50 [11]: 112 nM
Imax [2]: 100%

CCn1nc(S(=O)(=O)c2cccc3ccccc23)c2cc(N3CCNCC3)ccc21
Imax [2]: 100%

Cc1ccc(S(=O)(=O)c2n[nH]c3cc(N4CCNCC4)ccc23)cc1
Ki [1]: 27 nM

CN1CCN(c2ccc3c(c2)c(S(=O)(=O)c2cccc4ccccc24)nn3C)CC1
Ki [1]: 1.7 nM
Imax [2]: 100%

O=S(=O)(c1ccc(C(F)(F)F)cc1)c1n[nH]c2cc(N3CCNCC3)ccc12
Ki [1]: 207 nM

CN1CCN(c2ccc3[nH]nc(S(=O)(=O)c4cccs4)c3c2)CC1
Ki [1]: 7.8 nM
IC50 [11]: 331 nM
Imax [2]: 96%

Cn1nc(S(=O)(=O)c2ccccc2)c2cc(N3CCNCC3)ccc21
Ki [1]: 3.2 nM
Imax [2]: 100%

O=S(=O)(c1cccc2ccccc12)c1nn(Cc2ccccc2)c2ccc(N3CCNCC3)cc12
Imax [2]: 100%
Ki [3]: > 5000 nM
Ki [4]: > 5000 nM
Ki [5]: > 5000 nM
Ki [6]: 141 nM
Ki [7]: 1070 nM
Ki [8]: > 5000 nM
Ki [9]: > 5000 nM
Ki (D(2) dopamine receptor): 605 nM
Activity [10]: inactive
bioavailability [12]: > 50%
Kp [13]: > 0.5

CCCn1nc(S(=O)(=O)c2cccc3ccccc23)c2cc(N3CCN(C)CC3)ccc21
Ki [1]: 1.8 nM
Imax [2]: 100%

CN1CCN(c2ccc3[nH]nc(S(=O)(=O)c4ccc(Cl)cc4)c3c2)CC1
Ki [1]: 8.1 nM
IC50 [11]: 108 nM
Imax [2]: 100%

CN1CCN(c2ccc3[nH]nc(S(=O)(=O)c4ccccc4Cl)c3c2)CC1
IC50 [11]: 101 nM
Imax [2]: 100%

CN1CCN(c2ccc3[nH]nc(S(=O)(=O)c4cccc(Cl)c4)c3c2)CC1
Ki [1]: 1 nM
IC50 [11]: 62 nM
Imax [2]: 100%

CCCn1nc(S(=O)(=O)c2cccc3ccccc23)c2cc(N3CCNCC3)ccc21
IC50 [11]: 2.2 nM

CC(C)Cn1nc(S(=O)(=O)c2cccc3ccccc23)c2cc(N3CCN(C)CC3)ccc21
Ki [1]: 1.4 nM
Imax [2]: 100%

O=S(=O)(c1ccc(Cl)cc1)c1n[nH]c2cc(N3CCNCC3)ccc12
Ki [1]: 110 nM

O=S(=O)(c1cccc(F)c1)c1n[nH]c2cc(N3CCNCC3)ccc12
Ki [1]: 11 nM

CN1CCN(c2ccc3[nH]nc(S(=O)(=O)c4cccc5ccccc45)c3c2)CC1
Ki [1]: 1.6 nM
IC50 [11]: 8 nM
Imax [2]: 100%
Ki [3]: > 5000 nM
Ki [4]: > 5000 nM
Ki [5]: > 5000 nM
Ki [6]: 601 nM
Ki [7]: > 5000 nM
Ki [8]: 579 nM
Ki [9]: > 5000 nM
Ki (D(2) dopamine receptor): 334 nM
Activity [10]: inactive
bioavailability [12]: 5%

CN1CCN(c2ccc3[nH]nc(S(=O)(=O)c4ccccc4)c3c2)CC1
Ki [1]: 1.9 nM
IC50 [11]: 8.8 nM
Imax [2]: 99%
Ki [3]: > 5000 nM
Ki [4]: > 5000 nM
Ki [5]: > 5000 nM
Ki [6]: 978 nM
Ki [7]: 3070 nM
Ki [8]: 753 nM
Ki [9]: > 5000 nM
Ki (D(2) dopamine receptor): 355 nM
Activity [10]: inactive

COc1ccc(S(=O)(=O)c2n[nH]c3ccc(N4CCN(C)CC4)cc23)cc1
IC50 [11]: 544 nM
Imax [2]: 100%

O=S(=O)(c1ccc(Cl)cc1)c1n[nH]c2cccc(N3CCNCC3)c12
Ki [1]: 125 nM

CC(C)Cn1nc(S(=O)(=O)c2cccc3ccccc23)c2cc(N3CCNCC3)ccc21
Imax [2]: 100%
Ki [3]: > 5000 nM
Ki [4]: > 5000 nM
Ki [5]: > 5000 nM
Ki [6]: 281 nM
Ki [7]: 1880 nM
Ki [8]: > 5000 nM
Ki [9]: > 5000 nM
Ki (D(2) dopamine receptor): 1900 nM
Activity [10]: inactive

COc1cccc(S(=O)(=O)c2n[nH]c3ccc(N4CCN(C)CC4)cc23)c1
Ki [1]: 1.1 nM
IC50 [11]: 57 nM
Imax [2]: 100%

Cc1ccc(S(=O)(=O)c2n[nH]c3cccc(N4CCNCC4)c23)cc1
Ki [1]: 134 nM

CN1CCN(c2ccc3[nH]nc(S(=O)(=O)c4cccc(F)c4)c3c2)CC1
Ki [1]: 1.7 nM
IC50 [11]: 132 nM
Imax [2]: 99%

CN1CCN(c2ccc3[nH]nc(S(=O)(=O)c4ccc(F)cc4)c3c2)CC1
Ki [1]: 5.2 nM
IC50 [11]: 467 nM
Imax [2]: 98%

COc1ccc(S(=O)(=O)c2n[nH]c3cc(N4CCNCC4)ccc23)cc1
Ki [1]: 124 nM

CN1CCN(c2ccc3c(c2)c(S(=O)(=O)c2cccc4ccccc24)nn3Cc2ccccc2)CC1
Imax [2]: 100%

O=S(=O)(c1cccc2ccccc12)c1n[nH]c2cc(N3CCNCC3)ccc12
Ki [1]: 22 nM

Cn1nc(S(=O)(=O)c2cccc3ccccc23)c2cc(N3CCNCC3)ccc21
Imax [2]: 99%
Ki [3]: 1780 nM
Ki [4]: 3620 nM
Ki [5]: 2760 nM
Ki [6]: 87 nM
Ki [7]: 3650 nM
Ki [8]: > 5000 nM
Ki [9]: > 5000 nM
Ki (D(2) dopamine receptor): 2240 nM
Activity [10]: inactive

CCn1nc(S(=O)(=O)c2ccccc2)c2cc(N3CCNCC3)ccc21
Ki [1]: 2.9 nM
Imax [2]: 100%

COc1ccc(S(=O)(=O)c2n[nH]c3cccc(N4CCNCC4)c23)cc1
Ki [1]: 88 nM

CCn1nc(S(=O)(=O)c2cccc3ccccc23)c2cc(N3CCN(C)CC3)ccc21
Ki [1]: 1.7 nM
Imax [2]: 100%

CN1CCN(c2ccc3[nH]nc(S(=O)(=O)c4c(Cl)cccc4Cl)c3c2)CC1
Ki [1]: 2.6 nM
IC50 [11]: 40 nM
Imax [2]: 100%
